Assay results reported in the RNAGym collection of RNA variant scans (doi:10.1038/nmeth.2970).

B1: NELF-E aptamer (parent)
chain: CCCAACGACUGCCGAGCGAGAUUACGCUUGAGCGCCCCACUGAGGAUGCCCACGGGCGAUUGGGGCACGG

Variants of: B1
Test: HiTS-RAP
Conditions: with NELF-E (Drosophila)
How it was run: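 Kd came from weighted Hill fits to the first binding curve, with intensities normalised to sequencing intensity and averaged per sequence, keeping only fits whose variance was below 1,000,000. That curve was imaged on an Illumina GAIIx flowcell, where sequenced aptamer DNA templates with a T7 promoter and ter site had been transcribed in situ by T7 RNA polymerase and halted by GST-Tus (30 minutes, 37°C). Before each image, clusters equilibrated for 30 minutes at room temperature with NELF-E-mOrange at 0.064 to 1000 nM in HEPES binding buffer.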

Compared with CCCAACGACUGCCGAGCGAGAGUACGCUUGAGCGCCCCACUGAGGAUGCCCACUGGCGAUUGGGGCACGG [U22G G54U], CCCAACGGCUGCCGAGCGAGAUUACGCUUGAGCGCCCCUCUGAGGAUGCCCACGGGCGAUUGGGGCACGG [A8G A39U] is 3-fold higher in Kd: 7.13 nM for the first, 21.7 nM for the second. The first binds more tightly here.

Compared with CCCAACGACUGCCGAGCGAGAUUACGCUUGAGCGCCCCACUGAGGAUGCUCACGGGCGAUUGGGGCACGG [C50U], CCCAACGAGUGCCGAGCGAGAUUACGCUUGAGCGCCCCACAGAGGAUGCCCACGGGCGAUUGGGGCACGG [C9G U41A] is 6.5-fold higher in Kd: 12.2 nM for the first, 79.4 nM for the second. The first binds more tightly here.

CCCAACGACUGCCGAGAGAGAUUACGCUUGAGCGCCCCACUGAGGAUGCCCACGGGCGAUUGGGGCACGG [C17A] and CCCAGCGACUGCCGAGCGAGAUUACACUUGAGCGCCCCACUGAGGAUGCCCACGGGCGAUUGGGGCACGG [A5G G26A] are within 1.5-fold of each other in Kd: 4.3 nM for the first, 5.29 nM for the second.

CCCAACGACUGCCGAGCGAGAUUACGCUUGAGCGCCCCACUGAGGAUUGCCACGGGCGAUUGGGGCACGG [G48U C49G] and CCCAACGACGGCCGAGGGAGAUUACGCUUGAGCGCCCCACUGAGGAUGCCCACGGGCGAUUGGGGCACGG [U10G C17G] are within 1.5-fold of each other in Kd: 5.14 nM for the first, 4.78 nM for the second.

First: CCCAACGACUGCCGAGCGAUAUUACGCUUGAGCGCCCCGCUGAGGAUGCCCACGGGCGAUUGGGGCACGG [G20U A39G]
Second: CCCAACGAUUGCCGAGCGAGAUUACGCUUGAGCGCCCCACUGAGGAUGCCCACGGGCGAUUGGGGCACGG [C9U]
The Kd of the first is 2.1-fold higher: 10.9 nM for the first, 5.19 nM for the second.

CCCAACGGCUGCCGAGCGAGAUUACGCUUGAGCGCCCCACUGAGGAUGCCCACGGGUGAUUGGGGCACGG [A8G C57U] and CCCAACGACUGCCGAGUGAGAUGACGCUUGAGCGCCCCACUGAGGAUGCCCACGGGCGAUUGGGGCACGG [C17U U23G] are within 1.5-fold of each other in Kd: 6 nM for the first, 4.95 nM for the second.

Compared with CCCAACGACUGCCGAGCGAGAUUACGCUGGAGCGCCCCACUGAAGAUGCCCACGGGCGAUUGGGGCACGG [U29G G44A], CCCAAGGACUGCCGAGCGAGAUUACGCUUGAGCGGCCCACUGAGGAUGCCCACGGGCGAUUGGGGCACGG [C6G C35G] is 13-fold lower in Kd: 94.7 nM for the first, 7.18 nM for the second. The second binds more tightly here.

CCCAACGACUGCCGAGCGAGAUUACGCUGGAGCGCCCCACUGAGUAUGCCCACGGGCGAUUGGGGCACGG [U29G G45U] and CCCAACGACUGCCGAGCGAGAUUACGCUUGAGCGCCCCACUGAGGAUGCCCACGGGCGAUUGGGACACGG [G65A] are within 1.5-fold of each other in Kd: 5.6 nM for the first, 4.39 nM for the second.

Compared with CCCAACGACUGCCGAGCGAGAGUACGCUUGAGCGCCCCACUGAGGAUGCCCACGGGCGAUGGGGGCACGG [U22G U61G], CCCAACGACGGCCGAGCGAGAUUACGCUUGAGCGCCCCACUGAGGAUGCCCACGGGCGAUUGAGGCACGG [U10G G63A] is 1.7-fold higher in Kd: 9.56 nM for the first, 16.5 nM for the second. The first binds more tightly here.

First: CCCAACGACUGCCGAGCGAGAUUACGCUUGAGCGCCCCACUGAGGAUGCCCACGGGCAAUUGGGGCACGG [G58A]
Second: CCCAACGACUGCCGAGCGGGAUUACGCUUGAGCGCCCCACUGAGGAUGCCCACGGGCGAUUGGGACACGG [A19G G65A]
The Kd of the first is 1.5-fold higher: 9.31 nM for the first, 6.12 nM for the second.

First: CCCAGCGACUGCCGAGCGAGAUUACGCUUGAGCGCCCCACUGAGGAUGCCCACGGGCGAUUGGGGUACGG [A5G C66U]
Second: CCCAACGUCUGCCGAGCGAGAUUACGCUUGAGCGCCACACUGAGGAUGCCCACGGGCGAUUGGGGCACGG [A8U C37A]
The Kd of the first is 3.4-fold lower: 6.42 nM for the first, 22.1 nM for the second. The first binds more tightly here.

CCCAACGACUUCCGAGCGAGAUUACGCUUGAGCGCCCCACUGAGGAUGCCCACGUGCGAUUGGGGCACGG [G11U G55U] and CCCAACGACUGCCAGGCGAGAUUACGCUUGAGCGCCCCACUGAGGAUGCCCACGGGCGAUUGGGGCACGG [G14A A15G] are within 1.5-fold of each other in Kd: 7.1 nM for the first, 6.1 nM for the second.

CCCAACGACGGCCGAGCGAGAUUACGCUUGAGCGCCCCACUGAGGAUGCCCCCGGGCGAUUGGGGCACGG [U10G A52C] and CCCUACGACUGCCGAGCGAGAUUGCGCUUGAGCGCCCCACUGAGGAUGCCCACGGGCGAUUGGGGCACGG [A4U A24G] are within 1.5-fold of each other in Kd: 5.8 nM for the first, 6.45 nM for the second.

Going from CCCAACGACUGCCGAGCGAGAUUACGCUUGAGCGCCCCACCGAGGAUGCCCACGGGCGAUUGGGGCACGG [U41C] to CCCAACGAGUGCCGAGCGAGAUUACACUUGAGCGCCCCACUGAGGAUGCCCACGGGCGAUUGGGGCACGG [C9G G26A], the Kd falls from 68.9 nM to 5.39 nM (13-fold).

CCCAACGACUGCCUAGCGAGAUUACGCUUGAGCGCCCCACUGAGGAUGCCCACGGGCGAUUGGGGCGCGG [G14U A67G] and CCCAAGGACUGCCGAGCGAGAUUACGCUUGAGCGCCCCACUGAGGAUGCCCACGGGCGAUUGGUGCACGG [C6G G64U] are within 1.5-fold of each other in Kd: 6.8 nM for the first, 6.35 nM for the second.

First: CCCAACGACUGCCGAGCGAGAUUGCGCUUGAGCGCCCCACUGGGGAUGCCCACGGGCGAUUGGGGCACGG [A24G A43G]
Second: CCCAACUACUGCCGAGCGAGAUUACGCUUGAGCGCCCUACUGAGGAUGCCCACGGGCGAUUGGGGCACGG [G7U C38U]
The Kd of the first is 3.1-fold higher: 27.9 nM for the first, 8.98 nM for the second.

CCCAACGACUGCCGAGCGAGAGUACGCUUGAGCGCCCCACUGAGGAUGCCCACGGGCGAUUGGUGCACGG [U22G G64U] and CCCAACGACUGCCAAGCGAGAUUACGCUUGAGUGCCCCACUGAGGAUGCCCACGGGCGAUUGGGGCACGG [G14A C33U] are within 1.5-fold of each other in Kd: 6.37 nM for the first, 6.15 nM for the second.

Going from CCCAACGACUGCCGAGCGAGAUUACGCUGGAGCGCCCCACUGAGGAUGCUCACGGGCGAUUGGGGCACGG [U29G C50U] to CCCAACGACUGCCUAGCAAGAUUACGCUUGAGCGCCCCACUGAGGAUGCCCACGGGCGAUUGGGGCACGG [G14U G18A], the Kd falls from 15.4 nM to 6.29 nM (2.4-fold). The second binds more tightly here.

Going from CCCAAGGACUGCCGAGCGAGAUUACGCUUGAGCGCCCCACUGAGGAUGCUCACGGGCGAUUGGGGCACGG [C6G C50U] to CCCAGCAACUGCCGAGCGAGAUUACGCUUGAGCGCCCCACUGAGGAUGCCCACGGGCGAUUGGGGCACGG [A5G G7A], the Kd falls from 16.1 nM to 6.52 nM (2.5-fold). The second binds more tightly here.

In the case of CCCAACGACUGCGGAGCGAGAUUACGCUGGAGCGCCCCACUGAGGAUGCCCACGGGCGAUUGGGGCACGG [C13G U29G], the Kd is reported as 4.95 nM.
